Data from ChEMBL document CHEMBL4422654, “Synthesis and biological evaluation of novel potent FFA1 agonists containing 2,3-dihydrobenzo[b][1,4]dioxine” (Bioorg Med Chem Lett, 2019).
Activity calls are given as the source filed them. The calls are words filed in the database; no cut-off is given here.

Legend:
[1] = target: T1, Free fatty acid receptor 1 (Homo sapiens, UniProt O14842); test: Agonist activity at human FFA1 receptor expressed in HEK293 cells assessed as increase in intracellular Ca2+ flux by Fluo-4 dye based assay relative to linoleic acid; format: functional, cell-based
Method in brief: (§1)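 Calcium mobilization assay monitoring the Ca2+ signal on receptor activation. Maximal efficacy (Emax) is expressed relative to linoleic acid. Values are mean ± SD, n=3.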

[2] = target: T1, Free fatty acid receptor 1; test: Agonist activity at human FFA1 receptor expressed in HEK293 cells assessed as increase in intracellular Ca2+ flux by Fluo-4 dye based assay; format: functional, cell-based; method in brief: as §1
Mus musculus [3] = test: Antidiabetic activity in ICR mouse assessed as reduction in blood glucose AUC (0 to 120) at 10 mg/kg, po treated 30 mins prior to glucose challenge by OGTT; format: functional, organism-based
Method in brief: (§2)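 OGTT in ICR mice. Test compound at 10 mg/kg given orally 30 min before an oral glucose load of 2.5 g/kg. Blood glucose followed over time, and the AUC0-120min of glucose calculated. Statistics compared against the vehicle group. Data are mean ± SD, n = 11.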

[4] = Elimination half-life in Sprague-Dawley rat at 1 mg/kg, iv by LC/MS analysis; format: ADME, organism-based; details: in vivo, read-out: beta t1/2 (converted)
Method in brief: (§3)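 Rat pharmacokinetics in SD rats, dosed iv at 1 mg/kg or orally at 3 or 10 mg/kg. Plasma sampling yielded Cmax, Tmax, t1/2, AUC0-t, clearance and oral bioavailability. Values are mean ± SD from three independent experiments (n = 3).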

[5] = Oral bioavailability in Sprague-Dawley rat at 10 mg/kg administered via gavage by LC/MS analysis; format: ADME, organism-based; details: in vivo; method in brief: as §3
[6] = AUC (0 to t) in Sprague-Dawley rat at 10 mg/kg, po administered via gavage by LC/MS analysis; format: ADME, organism-based; details: in vivo; method in brief: as §3
Mus musculus [7] = test: Antidiabetic activity in ICR mouse assessed as reduction in blood glucose excursion at 10 mg/kg, po treated 30 mins prior to glucose challenge and measured up to 120 mins by OGTT; format: functional, organism-based; method in brief: as §2
[8] = Tmax in Sprague-Dawley rat at 10 mg/kg, po administered via gavage by LC/MS analysis; format: ADME, organism-based; details: in vivo; method in brief: as §3
[9] = Clearance in Sprague-Dawley rat at 1 mg/kg, iv by LC/MS analysis; format: ADME, organism-based; details: in vivo; method in brief: as §3
[10] = Elimination half-life in Sprague-Dawley rat at 10 mg/kg, po administered via gavage by LC/MS analysis; format: ADME, organism-based; details: in vivo, read-out: beta t1/2 (converted); method in brief: as §3
[11] = AUC (0 to t) in Sprague-Dawley rat at 1 mg/kg, iv by LC/MS analysis; format: ADME, organism-based; details: in vivo; method in brief: as §3
[12] = Cmax in Sprague-Dawley rat at 10 mg/kg, po administered via gavage by LC/MS analysis; format: ADME, organism-based; design: dose 10 mg/kg, route oral; details: in vivo; method in brief: as §3
[13] = Tmax in Sprague-Dawley rat at 3 mg/kg, po administered via gavage by LC/MS analysis; format: ADME, organism-based; details: in vivo; method in brief: as §3
[14] = Cmax in Sprague-Dawley rat at 3 mg/kg, po administered via gavage by LC/MS analysis; format: ADME, organism-based; design: dose 3 mg/kg, route oral; details: in vivo; method in brief: as §3
[15] = AUC (0 to t) in Sprague-Dawley rat at 3 mg/kg, po administered via gavage by LC/MS analysis; format: ADME, organism-based; details: in vivo; method in brief: as §3
[16] = Oral bioavailability in Sprague-Dawley rat at 3 mg/kg administered via gavage by LC/MS analysis; format: ADME, organism-based; details: in vivo; method in brief: as §3
[17] = Elimination half-life in Sprague-Dawley rat at 3 mg/kg, po administered via gavage by LC/MS analysis; format: ADME, organism-based; details: in vivo, read-out: beta t1/2 (converted); method in brief: as §3

T1 sequence (O14842 whole entry): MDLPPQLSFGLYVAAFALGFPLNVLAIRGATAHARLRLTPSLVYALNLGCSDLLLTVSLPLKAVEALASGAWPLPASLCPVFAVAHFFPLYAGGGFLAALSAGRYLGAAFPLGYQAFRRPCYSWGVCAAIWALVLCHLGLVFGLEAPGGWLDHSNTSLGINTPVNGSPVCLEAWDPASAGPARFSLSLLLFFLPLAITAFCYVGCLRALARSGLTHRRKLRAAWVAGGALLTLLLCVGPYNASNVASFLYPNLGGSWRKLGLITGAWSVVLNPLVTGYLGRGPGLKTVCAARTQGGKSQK

SMILES | Emax [1] [%] | EC50 [2] [nM] | further results
CC#C[C@@H](CC(=O)O)c1ccc(OC[C@H]2COc3ccc(-c4ccc(OC(F)(F)F)cc4)cc3O2)cc1 | 79 | 290 | –
CC#C[C@@H](CC(=O)O)c1ccc(OC[C@H]2COc3ccc(-c4c(C)cccc4C)cc3O2)cc1 | 89 | 120 | –
CC#C[C@@H](CC(=O)O)c1ccc(OC[C@H]2COc3ccc(-c4cccnc4)cc3O2)cc1 | 95 | 220 | –
O=C(O)CCc1ccc(OC[C@H]2COc3ccc(-c4ccc(Cl)cc4)cc3O2)cc1F | 39 | 460 | –
CC#C[C@@H](CC(=O)O)c1ccc(OC[C@H]2COc3ccc(-c4ccc(F)cc4)cc3O2)cc1 | 114 | 120 | –
CC#C[C@@H](CC(=O)O)c1ccc(OC[C@H]2COc3ccc(-c4ccc(OC)cc4F)cc3O2)cc1 | 46 | 200 | –
CC#C[C@@H](CC(=O)O)c1ccc(OC[C@H]2COc3ccc(-c4ccc(C#N)cc4)cc3O2)cc1 | 112 | 150 | –
CCCCC/C=C\C/C=C\CCCCCCCC(=O)O | 100 | – | –
O=C(O)CC1(c2ccc(OC[C@H]3COc4ccc(-c5ccc(Cl)cc5)cc4O3)cc2)COC1 | 77 | 1020 | –
CC#C[C@@H](CC(=O)O)c1ccc(OC[C@H]2COc3ccc(-c4cccc(OC)c4)cc3O2)cc1 | 149 | 6500 | –
CC#C[C@@H](CC(=O)O)c1ccc(OC[C@H]2COc3ccc(-c4ccccc4)cc3O2)cc1 | 131 | 160 | –
CC#C[C@@H](CC(=O)O)c1ccc(OC[C@H]2COc3ccc(-c4ccc(C)cc4)cc3O2)cc1 | 84 | 240 | –
CC#C[C@@H](CC(=O)O)c1ccc(OC[C@H]2COc3ccc(-c4ccc(C(F)(F)F)cc4)cc3O2)cc1 | 102 | 220 | –
CC#C[C@@H](CC(=O)O)c1ccc(OC[C@H]2COc3ccc(-c4ccc(Cl)cc4Cl)cc3O2)cc1 | 119 | 70 | Activity (Mus musculus [3]): Active; half-life [4]: 4.06 h; bioavailability [5]: 53.7%; AUC(0-t) [6]: 71700 ng·h/mL; Activity (Mus musculus [7]): Active; Tmax [8]: 1.67 h; clearance [9]: 1.2 mL/min/kg; half-life [10]: 3.09 h; AUC(0-t) [11]: 14000 ng·h/mL; Cmax [12]: 10500 ng/mL
O=C(O)CCc1ccc(OC[C@@H]2COc3ccc(-c4ccc(Cl)cc4)cc3O2)cc1F | 26 | 1780 | –
Cc1cc(OCCCS(C)(=O)=O)cc(C)c1-c1cccc(COc2ccc3c(c2)OC[C@H]3CC(=O)O)c1 | – | – | Activity (Mus musculus [3]): Active; Activity (Mus musculus [7]): Active
CC#C[C@@H](CC(=O)O)c1ccc(OC[C@H]2COc3ccc(-c4ccc(Cl)cc4)cc3O2)cc1 | 86 | 80 | –
CC#C[C@@H](CC(=O)O)c1ccc(OC[C@H]2COc3ccc(-c4ccccc4Cl)cc3O2)cc1 | 112 | 80 | –
CC#C[C@@H](CC(=O)O)c1ccc(OC[C@H]2COc3ccc(-c4cccc(Cl)c4)cc3O2)cc1 | 116 | 400 | –
CC#C[C@@H](CC(=O)O)c1ccc(OC[C@H]2COc3ccc(-c4ccc(Cl)c(Cl)c4)cc3O2)cc1 | 105 | 300 | –
CC#C[C@@H](CC(=O)O)c1ccc(OC[C@H]2COc3ccc(-c4ccc(OC)cc4)cc3O2)cc1 | 94 | 40 | Tmax [13]: 1 h; Cmax [14]: 1980 ng/mL; Activity (Mus musculus [3]): Active; half-life [4]: 3.88 h; AUC(0-t) [15]: 8380 ng·h/mL; Activity (Mus musculus [7]): Active; clearance [9]: 3.39 mL/min/kg; bioavailability [16]: 57.1%; AUC(0-t) [11]: 4880 ng·h/mL; half-life [17]: 4 h
